Reference: ChEMBL document CHEMBL2062435, “Synthesis and in vitro antibacterial activity of gemifloxacin derivatives containing a substituted benzyloxime moiety” (2012)

Experiments:
Assay type in all cases: functional
[1] = system: Enterococcus faecalis; assay: Antimicrobial activity against Enterococcus faecalis 10-7 after 18-24 hrs by two-fold serial dilution method
In short: (§1)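 Agar-medium twofold serial dilution against Gram-positive and Gram-negative strains; MIC taken as the lowest compound concentration giving complete inhibition of bacterial growth after incubation at 35 °C for 18-24 h.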

[2] = system: Staphylococcus aureus; assay: Antimicrobial activity against extended spectrum beta-lactamases-producing methicillin-sensitive Staphylococcus aureus 10-13 after 18-24 hrs by two-fold serial dilution method; in short: as §1
[3] = system: Klebsiella pneumoniae; assay: Antimicrobial activity against extended spectrum beta-lactamases-producing Klebsiella pneumoniae 10-1 after 18-24 hrs by two-fold serial dilution method; in short: as §1
[4] = system: Staphylococcus epidermidis; assay: Antimicrobial activity against extended spectrum beta-lactamases-producing methicillin-resistant Staphylococcus epidermidis 10-10 after 18-24 hrs by two-fold serial dilution method
In short: (§2)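 Agar twofold serial dilution MIC against clinical isolates. MIC was taken as the lowest concentration giving complete inhibition of bacterial growth after incubation at 35 °C for 18-24 h.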

[5] = system: Enterococcus faecalis; assay: Antimicrobial activity against Enterococcus faecalis 10-6 after 18-24 hrs by two-fold serial dilution method; in short: as §1
[6] = system: Klebsiella pneumoniae; assay: Antimicrobial activity against extended spectrum beta-lactamases-producing Klebsiella pneumoniae 10-3 after 18-24 hrs by two-fold serial dilution method; in short: as §1
[7] = system: Staphylococcus epidermidis; assay: Antimicrobial activity against extended spectrum beta-lactamases-producing methicillin-resistant Staphylococcus epidermidis 10-13 after 18-24 hrs by two-fold serial dilution method; in short: as §2
[8] = system: Pseudomonas aeruginosa; assay: Antimicrobial activity against extended spectrum beta-lactamases-producing Pseudomonas aeruginosa 10-15 after 18-24 hrs by two-fold serial dilution method; in short: as §1
[9] = system: Staphylococcus aureus; assay: Antimicrobial activity against Staphylococcus aureus ATCC […] after 18-24 hrs by two-fold serial dilution method; in short: as §1
[10] = system: Staphylococcus aureus; assay: Antimicrobial activity against extended spectrum beta-lactamases-producing methicillin-resistant Staphylococcus aureus 10-11 after 18-24 hrs by two-fold serial dilution method; in short: as §2
[11] = system: Enterococcus faecalis; assay: Antimicrobial activity against Enterococcus faecalis 10-5 after 18-24 hrs by two-fold serial dilution method; in short: as §1
[12] = system: Escherichia coli; assay: Antimicrobial activity against Escherichia coli 10-1 after 18-24 hrs by two-fold serial dilution method; in short: as §1
[13] = system: Pseudomonas aeruginosa; assay: Antimicrobial activity against Pseudomonas aeruginosa 10-12 after 18-24 hrs by two-fold serial dilution method; in short: as §1
[14] = system: Staphylococcus epidermidis; assay: Antimicrobial activity against extended spectrum beta-lactamases-producing methicillin-sensitive Staphylococcus epidermidis 10-13 after 18-24 hrs by two-fold serial dilution method; in short: as §1
[15] = system: Escherichia coli; assay: Antimicrobial activity against Escherichia coli 10-3 after 18-24 hrs by two-fold serial dilution method; in short: as §1
[16] = system: Klebsiella pneumoniae; assay: Antimicrobial activity against extended spectrum beta-lactamases-producing Klebsiella pneumoniae 10-2 after 18-24 hrs by two-fold serial dilution method; in short: as §1
[17] = system: Escherichia coli; assay: Antimicrobial activity against extended spectrum beta-lactamases-producing Escherichia coli 10-3 after 18-24 hrs by two-fold serial dilution method; in short: as §1
[18] = system: Escherichia coli; assay: Antimicrobial activity against extended spectrum beta-lactamases-producing Escherichia coli 10-2 after 18-24 hrs by two-fold serial dilution method; in short: as §1
[19] = system: Staphylococcus aureus; assay: Antimicrobial activity against extended spectrum beta-lactamases-producing methicillin-sensitive Staphylococcus aureus 10-14 after 18-24 hrs by two-fold serial dilution method; in short: as §1
[20] = system: Staphylococcus epidermidis; assay: Antimicrobial activity against extended spectrum beta-lactamases-producing methicillin-sensitive Staphylococcus epidermidis 10-11 after 18-24 hrs by two-fold serial dilution method; in short: as §1
[21] = system: Enterococcus faecium; assay: Antimicrobial activity against Enterococcus faecium 10-5 after 18-24 hrs by two-fold serial dilution method; in short: as §1
[22] = system: Escherichia coli; assay: Antimicrobial activity against Escherichia coli ATCC 25922 after 18-24 hrs by two-fold serial dilution method; in short: as §1
[23] = system: Pseudomonas aeruginosa; assay: Antimicrobial activity against extended spectrum beta-lactamases-producing Pseudomonas aeruginosa 10-9 after 18-24 hrs by two-fold serial dilution method; in short: as §1
[24] = system: Pseudomonas aeruginosa; assay: Antimicrobial activity against extended spectrum beta-lactamases-producing Pseudomonas aeruginosa 10-20 after 18-24 hrs by two-fold serial dilution method; in short: as §1
[25] = system: Staphylococcus epidermidis; assay: Antimicrobial activity against extended spectrum beta-lactamases-producing methicillin-sensitive Staphylococcus epidermidis 10-15 after 18-24 hrs by two-fold serial dilution method; in short: as §1
[26] = system: Staphylococcus aureus; assay: Antimicrobial activity against extended spectrum beta-lactamases-producing methicillin-resistant Staphylococcus aureus 10-15 after 18-24 hrs by two-fold serial dilution method; in short: as §2
[27] = system: Klebsiella pneumoniae; assay: Antimicrobial activity against Klebsiella pneumoniae 10-4 after 18-24 hrs by two-fold serial dilution method; in short: as §1
[28] = system: Escherichia coli; assay: Antimicrobial activity against Escherichia coli 10-2 after 18-24 hrs by two-fold serial dilution method; in short: as §1
[29] = system: Klebsiella pneumoniae; assay: Antimicrobial activity against Klebsiella pneumoniae 10-2 after 18-24 hrs by two-fold serial dilution method; in short: as §1
[30] = system: Pseudomonas aeruginosa; assay: Antimicrobial activity against extended spectrum beta-lactamases-producing Pseudomonas aeruginosa 10-5 after 18-24 hrs by two-fold serial dilution method; in short: as §1
[31] = system: Enterococcus faecium; assay: Antimicrobial activity against Enterococcus faecium 10-9 after 18-24 hrs by two-fold serial dilution method; in short: as §1
[32] = system: Pseudomonas aeruginosa; assay: Antimicrobial activity against extended spectrum beta-lactamases-producing Pseudomonas aeruginosa 10-18 after 18-24 hrs by two-fold serial dilution method; in short: as §1
[33] = system: Streptococcus pneumoniae; assay: Antimicrobial activity against extended spectrum beta-lactamases-producing Streptococcus pneumoniae 10-4 after 18-24 hrs by two-fold serial dilution method; in short: as §1
[34] = system: Klebsiella pneumoniae; assay: Antimicrobial activity against Klebsiella pneumoniae 10-3 after 18-24 hrs by two-fold serial dilution method; in short: as §1
[35] = system: Escherichia coli; assay: Antimicrobial activity against extended spectrum beta-lactamases-producing Escherichia coli 10-4 after 18-24 hrs by two-fold serial dilution method; in short: as §1

SMILES | MIC [1] [µg/mL] | MIC [2] [µg/mL] | MIC [3] [µg/mL] | MIC [4] [µg/mL] | MIC [5] [µg/mL] | MIC [6] [µg/mL] | MIC [7] [µg/mL] | MIC [8] [µg/mL] | MIC [9] [µg/mL] | MIC [10] [µg/mL] | MIC [11] [µg/mL] | MIC [12] [µg/mL] | MIC [13] [µg/mL] | MIC [14] [µg/mL] | MIC [15] [µg/mL] | MIC [16] [µg/mL] | MIC [17] [µg/mL] | MIC [18] [µg/mL] | MIC [19] [µg/mL] | MIC [20] [µg/mL] | other results
C[C@H]1COc2c(N3CCN(C)CC3)c(F)cc3c(=O)c(C(=O)O)cn1c23.C[C@H]1COc2c(N3CCN(C)CC3)c(F)cc3c(=O)c(C(=O)O)cn1c23.O [LEVOFLOXACIN] | 16 | 0.5 | 8 | 8 | 64 | 8 | 4 | 0.5 | 0.25 | 32 | 8 | 4 | 0.25 | 4 | 4 | 8 | 8 | 16 | 0.25 | 128 | MIC [21]: 32 µg/mL; MIC [22]: < 0.008 µg/mL; MIC [23]: 0.25 µg/mL; MIC [24]: 0.25 µg/mL; MIC [25]: 128 µg/mL; MIC [26]: 16 µg/mL; MIC [27]: 32 µg/mL; MIC [28]: 0.25 µg/mL; MIC [29]: 32 µg/mL; MIC [30]: 0.25 µg/mL; MIC [31]: 32 µg/mL
CS(=O)(=O)O.NCC1CN(c2nc3c(cc2F)c(=O)c(C(=O)O)cn3C2CC2)C/C1=N\OCc1cc2c(cc1[N+](=O)[O-])OCO2 (racemic) | 8 | 0.25 | > 128 | 2 | 32 | > 128 | 1 | 8 | 0.008 | 4 | 4 | > 128 | 8 | 8 | 32 | > 128 | 32 | > 128 | 0.25 | 0.25 | MIC [32]: 4 µg/mL; MIC [33]: 2 µg/mL; MIC [34]: 8 µg/mL; MIC [35]: 8 µg/mL; MIC [21]: 16 µg/mL; MIC [22]: 0.008 µg/mL; MIC [23]: 4 µg/mL; MIC [24]: 4 µg/mL; MIC [25]: 2 µg/mL; MIC [26]: 2 µg/mL; MIC [27]: > 128 µg/mL; MIC [28]: 8 µg/mL; MIC [29]: > 128 µg/mL; MIC [30]: 8 µg/mL; MIC [31]: 8 µg/mL
